IDH1 R132H inh: blocks human IDH1 R132H reductase activity; O75874; diaphorase/resazurin fluorescence, 60 min; inhibition, % at 10 µM; hit rate 0.18% among 70,000; in the data active = inhibition above about 34%; inconclusive = no clear call, values can overlap the other calls; inactive = below about 11%;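 also: 0% = DMSO and 100% = no enzyme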
Target sequence (O75874 whole entry R132H): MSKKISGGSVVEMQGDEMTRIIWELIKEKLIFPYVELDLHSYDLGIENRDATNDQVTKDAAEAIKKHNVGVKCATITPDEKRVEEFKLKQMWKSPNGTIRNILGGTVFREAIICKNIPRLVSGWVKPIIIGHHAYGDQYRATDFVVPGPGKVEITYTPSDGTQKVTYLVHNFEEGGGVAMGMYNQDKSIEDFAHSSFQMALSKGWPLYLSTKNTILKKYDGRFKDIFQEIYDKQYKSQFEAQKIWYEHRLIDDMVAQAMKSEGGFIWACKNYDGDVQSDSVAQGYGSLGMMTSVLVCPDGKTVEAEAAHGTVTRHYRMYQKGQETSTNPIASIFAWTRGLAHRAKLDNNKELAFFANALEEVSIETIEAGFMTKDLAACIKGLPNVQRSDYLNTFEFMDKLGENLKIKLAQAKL
KDM4C inh: inhibitors of human demethylase GASC-1 KDM4C. GST-KDM4C 2-372, H3K9me3 peptide, LANCE TR-FRET. hit rate 0.15% among 96,000. Q9H3R0. inhibition, % at 12.5 µM;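 active = mean replicate inhibition above about 25%, with at least 55% of replicates also reaching it, limit read from the data, passing the limit was not always enough; inconclusive = only one of those two conditions met; inactive = neither condition met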
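Test system: N-terminal GST-fused human GASC-1 (KDM4C) fragment, residues 2-372; quantity: GASC-1 enzyme at 10 nM final in reaction; dosing: single dose; schedule: 30 min demethylation and 1 h detection at room temperature; signal: LANCE TR-FRET, excitation 340 nm, emissions 618 and 671 nm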
T cruzi growth-1: T. cruzi proliferation inhibition | T. cruzi beta-gal in NIH3T3, GalScreen luminescence, 90 h | hit rate 5.9% among 77,000 | inhibition, % at 8.34 µM | AID 624255;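 active = mean inhibition above about 93%, with at least 55% of replicates each passing it, limit read from the data, passing the limit was not always enough; inconclusive = only one of those two conditions holds; inactive = neither condition holds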
T cruzi growth-2: blocks T. cruzi growth in NIH3T3 host cells. shares compounds with T cruzi growth-1. T. cruzi beta-gal in NIH3T3, GalScreen luminescence, 90 h. inhibition, % at 8.35 µM. hit rate 72% among 5,600. AID 651739;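 active = mean replicate inhibition above about 95% and at least 55% of replicates individually reaching it, limit read from the data; inconclusive = only one of the two criteria is met; inactive = neither criterion is met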
T cruzi growth-3: inhibitors of T. cruzi proliferation; hit rate 21% among 5,600; shares compounds with T cruzi growth-1; inhibition, % at 2.09 µM; T. cruzi beta-gal in NIH3T3, GalScreen luminescence, 90 h;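 active = mean inhibition above about 95%, with at least 55% of replicates also reaching it, limit read from the data; inconclusive = meets just one of the two conditions; inactive = meets neither condition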;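 also: plate controls were neutral control median for no effect and positive control median for full effect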
3T3 cytotox: kills mouse NIH/3T3 fibroblasts; hit rate 14% among 5,600; cytotoxicity (signal decrease), % at 8.35 µM; NIH/3T3 viability, CellTiter-Glo ATP luminescence, 90 h; AID 651742; shares compounds with T cruzi growth-1;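 active = mean signal decrease across replicates above about 35% based on untreated-well scatter, with enough replicates individually passing, limit read from the data; inconclusive = no rule stated though some were filed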;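 also: 0% = median of neutral control wells and 100% = median of positive control wells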
NIH3T3 tox 2: NIH/3T3 (mouse) viability loss; shares compounds with T cruzi growth-1; NIH/3T3 viability, CellTiter-Glo ATP luminescence, 90 h; inhibition, % at 24.9 µM; hit rate 56% among 5,600;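 active = mean loss of cell viability signal at or above a set limit, and enough replicates individually reaching it; inconclusive = meets only the mean limit or only the replicate share; inactive = meets neither condition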;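 also: 0% = median of neutral control wells and 100% = median of positive control wells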
An asterisk follows results filed as active; ? = inconclusive; . = not tested or not shown. Many of the other results were omitted from the sample, so hits are more common in it than they were.

SMILES	IDH1 R132H inh	KDM4C inh	T cruzi growth-1	T cruzi growth-2	T cruzi growth-3	3T3 cytotox	NIH3T3 tox 2
CN(C)C(=O)c1ccc(-c2ccc3c(c2)[C@@H]2[C@@H](CCN2Cc2ccc4c(c2)OCO4)[C@H](CO)N3)cc1	.	1	40	.	.	.	.
C=C[C@@]1(C)CCC2=C(C1)C(=O)CC1[C@](C)(C(=O)O)CCC[C@]21C (stereo partly specified)	0	.	.	.	.	.	.
C[C@@H]1CN([C@H](C)CO)S(=O)(=O)c2ccc(C#CCN(C)C)cc2O[C@H]1CN(C)Cc1ccc2c(c1)OCO2	-1	1	105*	100*	69	59*	107*
COc1ccc(-c2cc(C(F)(F)F)nc(SCC(=O)Nc3cc(F)ccc3C)n2)cc1OC	0	.	.	.	.	.	.
C[C@H]1CN([C@@H](C)CO)C(=O)CCCn2cc(nn2)CO[C@@H]1CN(C)C(=O)c1ccc(N2CCN(C)CC2)cc1	0	9	-20	.	.	.	.
O=C(CSc1nc2ccc([N+](=O)[O-])cc2s1)Nc1ccc(Br)cc1Cl	0	.	.	.	.	.	.
Cc1ccc(N(C(C)C(=O)NC2CCCCC2)S(C)(=O)=O)cc1C (stereo unspecified)	0	.	.	.	.	.	.
C[C@H](CO)N1C[C@H](C)[C@@H](CN(C)C(=O)c2cccc(F)c2)Oc2cc(C#CC3CC3)ccc2S1(=O)=O	.	-3	.	.	.	.	.
COc1ccc2c(ccn3cc4c(c(=O)n(C)c(=O)n4C)c23)c1	1	.	.	.	.	.	.
C[C@H]1CN([C@@H](C)CO)S(=O)(=O)c2ccc(/C=C/c3ccccc3)cc2O[C@@H]1CN(C)C(=O)c1ccc2c(c1)OCO2	3	-2	118*	104*	61	30	38*
C[C@@H]1CCCCO[C@@H](CN(C)C(=O)C2CCCCC2)[C@@H](C)CN([C@H](C)CO)C(=O)c2cc(NC(=O)Nc3cccc4ccccc34)ccc2O1	0	-1	71	.	.	.	.
CC(C)CC#Cc1ccc2c(c1)O[C@@H](CN(C)C(=O)Cc1ccncc1)[C@@H](C)CN([C@@H](C)CO)S2(=O)=O	2	1	?	103*	72	12	75*
C[C@@H]1CN([C@@H](C)CO)S(=O)(=O)c2ccc(C#Cc3ccccn3)cc2O[C@H]1CN(C)Cc1cccc(F)c1	0	-13	120*	97*	94	19	-54
C[C@@H]1CCCCO[C@@H](CN(C)Cc2ccc(C(F)(F)F)cc2)[C@@H](C)CN([C@@H](C)CO)C(=O)c2cc(NC(=O)Nc3ccc(F)cc3)ccc2O1	-4	-2	108*	98*	107*	-3	9
C=C[C@H]1C(O[C@@H]2O[C@H](CO)[C@@H](O)[C@H](O)[C@H]2O)OC=C2C(=O)N3CCc4c([nH]c5ccccc45)[C@H]3C[C@H]21 (stereo partly specified)	1	.	.	.	.	.	.
C[C@H]1CCCCO[C@H](CN(C)S(=O)(=O)c2ccccc2)[C@@H](C)CN([C@@H](C)CO)C(=O)c2cc(NS(=O)(=O)c3ccc(F)cc3)ccc2O1	-2	-2	97*	110*	70	19	9
COc1ccc(C#Cc2cnc3c(c2)C(=O)N([C@@H](C)CO)C[C@@H](C)[C@H](CN(C)C(=O)Nc2cccc(OC)c2)O3)cc1	.	-4	?	110*	89	2	9
COCc1cn(CC[C@@H]2CC[C@@H](NC(=O)Nc3ccc(OC)cc3)[C@H](CO)O2)nn1	0	-1	3	.	.	.	.
Cc1ccc(NC(=O)CSc2nnc(-c3ccc(Cl)cc3Cl)n2-c2ccccc2)cc1	0	.	.	.	.	.	.
Cc1noc(C)c1NC(=O)N(C)C[C@H]1Oc2c(NS(=O)(=O)c3c(C)noc3C)cccc2C(=O)N([C@H](C)CO)C[C@H]1C	-7	1	104*	82	24	1	-2
COc1cc(OC)c(C2=NOC(C(=O)NCc3ccco3)C2)cc1Cl (stereo unspecified)	0	.	.	.	.	.	.
C[C@@H]1CN([C@H](C)CO)S(=O)(=O)c2ccc(C#Cc3ccccc3)cc2O[C@@H]1CN(C)S(=O)(=O)c1cn(C)cn1	0	-1	42	.	.	.	.
CCc1cnc(N2[C@@H](C#N)[C@@H](c3ccc(C#CC(C)C)cc3)[C@@H]2CO)s1	.	-1	97*	101*	108*	26	74*
O=C(c1ccccc1)N1CC[C@@H]2[C@@H](CO)Nc3ccc(-c4ccc(F)cc4)cc3[C@@H]21	.	-1	69	.	.	.	.
COc1ccc(S(=O)(=O)N2CCCCN3[C@H](C2)[C@@H](c2ccc(C#CC4CC4)cc2)[C@@H]3CO)cc1	.	0	107*	100*	108*	38*	77*
SMILES	IDH1 R132H inh	KDM4C inh	T cruzi growth-1	T cruzi growth-2	T cruzi growth-3	3T3 cytotox	NIH3T3 tox 2
COc1ccc(S(=O)(=O)N(C)C[C@@H]2Oc3c(NC(=O)Nc4cccc5ccccc45)cccc3C(=O)N([C@H](C)CO)C[C@H]2C)cc1	2	-2	58	.	.	.	.
COc1ccccc1C#Cc1ccc([C@H]2[C@@H](CO)N3CCCCN(C(=O)C4CCC4)C[C@H]23)cc1	.	-2	92	.	.	.	.
CC(C)(C)NS(=O)(=O)c1ccc(OCC(=O)N2CCOCC2)cc1	0	.	.	.	.	.	.
C[C@@H]1CN([C@H](C)CO)S(=O)(=O)c2ccc(Br)cc2O[C@H]1CN(C)S(=O)(=O)c1ccc(F)cc1	-8	-3	97*	113*	38	24	61*
N#C[C@H]1[C@@H](c2ccc(C#Cc3ccc(F)cc3)cc2)[C@H](CO)N1C(=O)Nc1ccc(F)cc1	.	-1	88	.	.	.	.
CC(=O)N(C)C[C@@H]1Oc2cc(C#CC3CCCCC3)ccc2S(=O)(=O)N([C@@H](C)CO)C[C@H]1C	.	-1	84	.	.	.	.
Cc1ccc(Oc2coc3cc(OCC(=O)Nc4ccccc4C(F)(F)F)ccc3c2=O)cc1	0	.	.	.	.	.	.
C[C@@H]1CCCCO[C@@H](CN(C)CC2CCCCC2)[C@@H](C)CN([C@H](C)CO)C(=O)c2cc(NC(=O)CCC(F)(F)F)ccc2O1	3	-1	13	.	.	.	.
CO[C@H]1CN(C)C(=O)c2cc(NC(=O)C3CCC3)ccc2OC[C@@H](C)N(Cc2cccnc2)C[C@@H]1C	0	0	103*	62	-6	8	6
CCC(Sc1nnnn1-c1ccccc1)C(=O)Nc1ccccc1OC (stereo unspecified)	0	.	.	.	.	.	.
COc1ccc(-c2cc(C)nc(SCC(=O)Nc3cccc(Cl)c3Cl)n2)cc1	0	.	.	.	.	.	.
C[C@H](CO)N1C[C@H](C)[C@H](CN(C)Cc2ccc3c(c2)OCO3)OCCCC[C@H](C)Oc2ccc(NC(=O)Nc3cccc4ccccc34)cc2C1=O	.	-3	107*	104*	97*	23	45*
CCc1csc(N2[C@@H](C#N)[C@@H](c3ccc(-c4cccc(F)c4)cc3)[C@@H]2CO)n1	.	-3	100*	?	76	45*	82*
CC(C)CC#Cc1ccc2c(c1)O[C@H](CN(C)S(=O)(=O)c1ccc(F)cc1)[C@H](C)CN([C@@H](C)CO)S2(=O)=O	0	-1	.	.	.	.	.
O=C(COc1ccc([N+](=O)[O-])cc1)Nc1cccc(O)c1	0	.	.	.	.	.	.
